Measurements published in ChEMBL document CHEMBL3352496, “Design, synthesis and evaluation of novel triazole core based P-glycoprotein-mediated multidrug resistance reversal agents” (Bioorg Med Chem, 2014).

Key:
[1] = Resistance factor, ratio of adriamycin IC50 for human K562/A02 cells over-expressing Pgp to adriamycin IC50 for human K562/A02 cells over-expressing Pgp in presence of 5 uM compound; format: functional
Outline: (§1)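 MTT on K562/A02 cells exposed to a series of adriamycin concentrations, with or without modulator at 5 µM; 0.1% DMSO as solvent control. Reversal fold = adriamycin IC50 without modulator / IC50 with modulator.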

[2] = Cytotoxicity against human K562/A02 cells at 5 uM after 48 hrs by MTT assay; format: cell-based; conditions: k562/a02, 48 h
Outline: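 Adriamycin-selected K562/A02 cells given test compound alone at 5 µM for 48 h; cytotoxicity scored by MTT as intrinsic growth inhibition.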

[3] = Reversal of P-gp-mediated multidrug resistance in human K562/A02 cells assessed as reduction of adriamycin IC50 at 5 uM after 48 hrs by MTT assay; format: cell-based; conditions: K562/A02, 48 h; outline: as §1
[4] = Resistance factor, ratio of adriamycin IC50 for human K562/A02 cells over-expressing Pgp to adriamycin IC50 for human K562/A02 cells over-expressing Pgp in presence of 2.5 uM compound; format: functional
Outline: (§2)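 K562/A02 (P-gp-overexpressing) cells given graded adriamycin plus modulator at 2.5, 1.25, 0.625, 0.31, 0.156, 0.078 or 0.04 µM; verapamil 2.5 µM as positive control; adriamycin IC50 by MTT. Reversal fold = IC50 without modulator / IC50 with modulator. Two to three experiments, mean ± SEM.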

[5] = Reversal of P-gp-mediated multidrug resistance in human K562/A02 cells assessed as reduction of adriamycin IC50 at 5 uM incubated for 24 hrs followed by adriamycin treatment post compound washout measured after 48 hrs by MTT assay; format: cell-based
Outline: (§3)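 K562/A02 cells incubated 24 h with 5 µM modulator, verapamil or vehicle, then washed with growth medium. […] Reversal fold = IC50 without modulator / IC50 with modulator. Two to three experiments, mean ± SEM.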

[6] = Reversal of P-gp-mediated multidrug resistance in human K562/A02 cells assessed as reduction of adriamycin IC50 at 5 uM incubated for 24 hrs prior to adriamycin treatment measured after 48 hrs by MTT assay; format: cell-based; outline: as §3
[7] = Reversal of P-gp-mediated multidrug resistance in human K562/A02 cells assessed as reduction of adriamycin IC50 at 5 uM incubated for 24 hrs followed by adriamycin treatment 6 hrs post compound washout measured after 48 hrs by MTT assay; format: cell-based; outline: as §3
[8] = Reversal of P-gp-mediated multidrug resistance in human K562/A02 cells assessed as reduction of adriamycin IC50 at 2.5 uM after 48 hrs by MTT assay; format: cell-based; conditions: K562/A02, 48 h; outline: as §2
[9] = Reversal of P-gp-mediated multidrug resistance in human K562/A02 cells assessed as reduction of adriamycin IC50 at 5 uM incubated for 24 hrs followed by adriamycin treatment 12 hrs post compound washout measured after 48 hrs by MTT assay; format: cell-based; outline: as §3
[10] = Resistance factor, ratio of adriamycin IC50 for human K562/A02 cells over-expressing Pgp to adriamycin IC50 for human K562/A02 cells over-expressing Pgp in presence of 5 uM compound incubated for 24 hrs prior to adriamycin treatment; format: functional; outline: as §3
[11] = Resistance factor, ratio of adriamycin IC50 for human K562/A02 cells over-expressing Pgp to adriamycin IC50 for human K562/A02 cells over-expressing Pgp in presence of 5 uM compound incubated for 24 hrs followed by adriamycin treatment post compound washout; format: functional; outline: as §3

With COc1cc2c(cc1OC)CN(CCn1cc(COc3ccccc3NC(=O)c3ccc4ccccc4n3)nn1)CC2 the “Ratio IC50” value [1] was 10.4, the Activity [2] was < 10% and the IC50 [3] was 5.21 µM.
With COc1cc2c(cc1OC)CN(CCn1cc(COc3ccccc3NC(=O)c3cc(OC)c(OC)c(OC)c3)nn1)CC2 the “Ratio IC50” value [1] was 16.8, the Activity [2] was < 10% and the IC50 [3] was 3.23 µM.
With COc1ccc(C(=O)Nc2ccccc2OCc2cn(CCN3CCc4cc(OC)c(OC)cc4C3)nn2)cc1 the “Ratio IC50” value [1] was 8.7, the Activity [2] was < 10% and the IC50 [3] was 6.25 µM.
For COc1cc2c(cc1OC)CN(CCn1cc(COc3ccccc3NC(=O)c3ccccc3OC)nn1)CC2, the “Ratio IC50” value [1] was 8.1, the Activity [2] was < 10% and the IC50 [3] was 6.75 µM.
With COc1cc2c(cc1OC)CN(CCn1cc(COc3ccccc3NC(=O)c3cccc(C)c3)nn1)CC2 the “Ratio IC50” value [1] was 7.6, the Activity [2] was < 10% and the IC50 [3] was 7.16 µM.
In the case of COc1cccc(C(=O)Nc2ccccc2OCc2cn(CCN3CCc4cc(OC)c(OC)cc4C3)nn2)c1, the “Ratio IC50” value [1] is reported as 5.6, the Activity [2] is reported as < 10% and the IC50 [3] is reported as 9.71 µM.
With COc1cc2c(cc1OC)CN(CCn1cc(COc3ccccc3NC(=O)c3ccc(C)cc3)nn1)CC2 the “Ratio IC50” value [1] was 7.5, the Activity [2] was < 10% and the IC50 [3] was 7.25 µM.
In the case of COc1ccc(C(=O)Nc2ccccc2OCc2cn(CCN3CCc4cc(OC)c(OC)cc4C3)nn2)cc1OC, the “Ratio IC50” value [1] is reported as 8.4, the Activity [2] is reported as < 10% and the IC50 [3] is reported as 6.45 µM.
With COc1cc2c(cc1OC)CN(CCn1cc(COc3ccccc3NC(=O)c3ccc(C#N)cc3)nn1)CC2 the “Ratio IC50” value [1] was 3.6, the Activity [2] was < 10% and the IC50 [3] was 14.4 µM.
For COc1cc2c(cc1OC)CN(CCn1cc(COc3ccccc3NC(=O)c3cccnc3)nn1)CC2, the “Ratio IC50” value [1] was 2.9, the Activity [2] was < 10% and the IC50 [3] was 18.9 µM.
In the case of COc1ccc(CCN(C)CCCC(C#N)(c2ccc(OC)c(OC)c2)C(C)C)cc1OC (stereo not given) [VERAPAMIL], the “Ratio IC50” value [4] is reported as 3.4, the IC50 [5] is reported as 40.8 µM and the IC50 [6] is reported as 9.6 µM. For the same molecule, the “Ratio IC50” value [1] was 8.7, the IC50 [7] was > 80 µM and the IC50 [8] was 15.9 µM. The IC50 [9] was > 80 µM, the IC50 [3] was 6.8 µM and the “Ratio IC50” value [10] was 8.4. The “Ratio IC50” value [11] was 1.9.
